Ki and Ratio Ki data for four compounds are collected here from ChEMBL document CHEMBL3244410, “Thymidylate synthetase inhibitors. Synthesis of N-substituted 5-aminomethyl-2'-deoxyuridine 5'-phosphates” (J Med Chem, 1977).

Experiment [1] can be described thus: Competitive inhibition of purified Escherichia coli thymidylate synthetase using t5-[3H]-2'-deoxyuridine 5'-phosphate as substrate after 7 mins by double reciprocal plot method. A digest of the protocol: (§1)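 Thymidylate synthetase was purified from E. coli, calf thymus or Ehrlich ascites tumor cells. Inhibition constants came from double-reciprocal plots of velocity against substrate concentration. Each plot used five substrate concentrations and at least two inhibitor concentrations.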

Experiment [2] is described as follows: Ratio of Ki for purified mouse Ehrlich ascites tumor cell thymidylate synthetase to Ki for purified calf thymus thymidylate synthetase.
The target in experiment [3] is Thymidylate synthase (Mus musculus, UniProt P07607). In words: Competitive inhibition of purified mouse Ehrlich ascites tumor cell thymidylate synthetase using 5-[3H]-2'-deoxyuridine 5'-phosphate as substrate after 7 mins by double reciprocal plot method. A digest of the protocol: as §1
Experiment [4] has as its target T1, Thymidylate synthase (Bos taurus, UniProt Q2TA32). In words: Competitive inhibition of purified calf thymus thymidylate synthetase using 5-[3H]-2'-deoxyuridine 5'-phosphate as substrate after 7 mins by double reciprocal plot method. A digest of the protocol: as §1
Experiment [5] has as its target T1, Thymidylate synthase. In words: Noncompetitive inhibition of purified calf thymus thymidylate synthetase using 5-[3H]-2'-deoxyuridine 5'-phosphate as substrate after 7 mins by double reciprocal plot method. Put shortly: as §1

T1 sequence (Q2TA32 whole entry): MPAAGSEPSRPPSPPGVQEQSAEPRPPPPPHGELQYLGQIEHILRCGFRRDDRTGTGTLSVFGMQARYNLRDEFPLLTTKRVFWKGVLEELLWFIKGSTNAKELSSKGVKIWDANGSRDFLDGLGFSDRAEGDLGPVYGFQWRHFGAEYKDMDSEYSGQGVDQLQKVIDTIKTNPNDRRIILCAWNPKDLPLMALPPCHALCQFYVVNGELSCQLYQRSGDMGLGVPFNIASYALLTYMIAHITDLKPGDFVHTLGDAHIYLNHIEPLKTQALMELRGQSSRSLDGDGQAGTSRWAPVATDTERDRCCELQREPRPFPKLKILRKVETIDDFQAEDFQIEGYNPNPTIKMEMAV
Thymidylate synthase (Mus musculus, UniProt P07607), sequence (P07607 whole entry): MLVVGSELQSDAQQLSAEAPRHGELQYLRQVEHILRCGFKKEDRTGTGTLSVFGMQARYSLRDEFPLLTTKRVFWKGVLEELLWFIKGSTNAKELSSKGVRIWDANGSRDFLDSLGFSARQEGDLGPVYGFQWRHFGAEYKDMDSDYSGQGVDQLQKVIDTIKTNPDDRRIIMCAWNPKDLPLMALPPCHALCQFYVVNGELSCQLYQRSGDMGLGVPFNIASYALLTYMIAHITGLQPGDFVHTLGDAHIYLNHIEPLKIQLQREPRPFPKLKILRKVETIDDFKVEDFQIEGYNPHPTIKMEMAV

As a reminder, the Ki is a dissociation constant, usually derived from enzyme kinetics or from competition with a known ligand. Low values mean higher affinity, high ones lower affinity. Take `CN(C)CCNCc1cn([C@H]2C[C@H](O)[C@@H](COP(=O)(O)O)O2)c(=O)[nH]c1=O`: the Ki stood at 6 µM in experiment [1], 14 µM at Thymidylate synthase [3] and 3.1 µM on Thymidylate synthase [4]. Further, the Ratio Ki in experiment [2] is 4.

As for `O=c1[nH]c(=O)n([C@H]2C[C@H](O)[C@@H](COP(=O)(O)O)O2)cc1CN1CCCC1`, the Ki in experiment [1] turned out to be 56 µM; at Thymidylate synthase [3], 27 µM; at Thymidylate synthase [5] it was 43 µM.

As to `CN(C)Cc1cn([C@H]2C[C@H](O)[C@@H](COP(=O)(O)O)O2)c(=O)[nH]c1=O`, the Ki came to 90 µM in experiment [1], 73 µM on Thymidylate synthase [3] and 110 µM at Thymidylate synthase [4].

With `O=c1ccn([C@H]2C[C@H](O)[C@@H](COP(=O)(O)O)O2)c(=O)[nH]1` [DEOXYURIDINE MONOPHOSPHATE], the Ki in experiment [1] is 7.6 µM; on Thymidylate synthase [3], 6.5 µM; at Thymidylate synthase [4], 8 µM.
